Screens: PubChem BioAssay, The Scripps Research Institute Molecular Screening Center
Compounds with a hit are over-represented: about 3% of the library has one in this group of screens.
S1P3 agonist: S1P3 (human) receptor agonism | S1P3 NFAT-BLA reporter cells, FRET ratio; relative to 1 µM S1P, basal subtracted | activation, % at 4.5 µM | hit rate 0.1% among 60,000;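 active = activation above the screen-wide mean plus 3 SD, cut at about 4.5% in these data, passing the limit was not always enough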
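Measure – % activation relative to 1 µM S1P (100%), per plate · System – stable CHO line with human S1P3, Gα16, NFAT-BLA reporter · Timing – cells plated overnight, compound 4 h 37 °C, substrate 2 h RT · Technique – fluorescent BLA substrate, ex 405 nm, em 460/535 nm ratio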
5HT1E ag: 5-HT1E (human) receptor agonism. AID 574. CHO 5-HT1E Ga15 NFAT-bla reporter, FRET; 0% DMSO wells, 100% control agonist wells. activation, % at 6 µM. hit rate 0.69% among 65,000. P28566;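 active = activation above a set limit, the screen-wide mean activation plus 3 SD, cut at about 8.5% in these data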;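 note: 100% = positive control agonist at 1 µM giving full maximal response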
Target sequence (P28566 whole entry, looked up): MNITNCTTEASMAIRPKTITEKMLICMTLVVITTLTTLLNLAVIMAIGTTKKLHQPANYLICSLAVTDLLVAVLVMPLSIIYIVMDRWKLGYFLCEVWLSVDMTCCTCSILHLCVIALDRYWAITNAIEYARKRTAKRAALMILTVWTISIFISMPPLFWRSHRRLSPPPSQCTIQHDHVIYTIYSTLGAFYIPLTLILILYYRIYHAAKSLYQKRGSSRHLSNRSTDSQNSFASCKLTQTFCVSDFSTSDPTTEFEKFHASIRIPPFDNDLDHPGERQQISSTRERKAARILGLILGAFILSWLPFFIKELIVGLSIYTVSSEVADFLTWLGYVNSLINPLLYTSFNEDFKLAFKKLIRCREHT
S1P1 ag-PAM: activates or potentiates agonism at human S1P1 receptor. P21453. S1P1 CRE-bla cells, forskolin, beta-lactamase FRET, potentiator mode; S1P1 agonist co-added at EC20, 2 nM; 100% = saturating reference agonist, 0% = basal. activation, % at 9.5 µM. hit rate 0.57% among 56,000;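 active = activation above a cutoff set at the mean activation of all tested compounds plus 3 SD, cut at about 54% in these data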;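 note: forskolin at 4 µM as EC80 and the EC20 agonist is SEW2871; 100% = SEW2871 at its EC100 plus forskolin at EC80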
5HT1E antag: antagonists of human 5-HT1E serotonin receptor | inhibition, % at 6 µM | P28566 | CHO 5-HT1E Ga15 NFAT-bla reporter, FRET, antagonist | hit rate 0.99% among 65,000;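 active = inhibition above a set limit, the mean inhibition across every tested compound plus 3 SD, cut at about 29% in these data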;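 note: signal is the 460 over 535 nm emission ratio of beta-lactamase substrate; 0% = agonist plus DMSO wells and 100% = wells without agonist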
5HT1a antag: 5-HT1a (human) receptor antagonism. CHO 5-HT1a Ga15 NFAT-bla reporter, antagonist mode. inhibition, % at 10 µM. P08908. AID 612. hit rate 0.68% among 62,000;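 active = inhibition above the mean of all tested compounds plus 3 SD, cut at about 43% in these data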;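 note: receptor stimulated by 5-CT agonist at 100 nM near EC80; beta-lactamase reporter measured by ratiometric fluorescence of a cleavable substrate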
HTR1A agonist: activates the human 5-HT1a serotonin receptor | P08908 | CHO 5-HT1a Ga15 NFAT-bla reporter, FRET ratio; 0% basal, 100% maximal reference agonist | hit rate 0.56% among 65,000 | activation, % at 10 µM;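 active = activation above the screen-wide mean activation plus 3 SD, cut at about 19% in these data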;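 note: 0% = DMSO wells and 100% = 5-CT at EC100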
* hit, by the source's call; / = not tested or not shown.

SMILES	S1P3 agonist	5HT1E ag	S1P1 ag-PAM	5HT1E antag	5HT1a antag	HTR1A agonist
Cc1ccc(C(=O)c2coc3ccc(O)c(CN4CCN(C)CC4)c23)cc1	-0.9	1.0	-23.9	-12.8	-3.6	-4.3
Cc1cc(C)nc(N2CCCC(C(=O)NCCC3=CCCCC3)C2)n1 (configuration not stated)	0.4	-0.6	-3.1	7.6	8.3	-0.2
Brc1cccc(-c2nnc(SCc3nc4ccccc4[nH]3)o2)c1	-1.5	-0.2	2.5	28.6*	7.7	-1.2
Cc1cc(/C=N/n2cnnc2)c(C)n1-c1ccc(Cl)cc1Cl	-1.5	0.3	-8.1	40.4*	32.4	-1.9
COc1ccccc1NC(=O)c1cc2ccc(O)cc2o/c1=N\O	0.1	1.3	-3.9	16.9	7.3	3.2
O=C(Nc1ccccc1)Nc1ccccn1	-0.5	-1.1	/	-1.8	4.7	-1.7
CSc1ccc(Cl)c(C(=O)OCC(=O)NCc2ccco2)c1	0.6	0.6	-8.8	3.8	-6.7	-1.0
CCCC(=O)Nc1cccc(C(=O)Nc2nccs2)c1	/	0.2	/	-6.5	3.3	1.2
CS(=O)(=O)N(CC(=O)NCc1ccc2c(c1)OCO2)Cc1ccc(Cl)cc1	-0.9	0.3	28.2	13.9	18.4	-2.1
CSc1ccccc1NC(=O)c1cccnc1	0.9	48.1*	3.7	-2.9	-12.2	-0.6
Cc1cc(=O)oc2cc(OCC(O)CN3CCN(c4ccc(F)cc4)CC3)ccc12 (configuration not stated)	/	-0.6	/	3.2	16.6	0.5
CC(=O)N1CCc2ccc(C(=O)CN3CCN(c4cccc(C)c4C)CC3)cc21	1.7	45.7*	1.8	0.1	-1.2	9.8
NC(=O)c1oc2ccc(Cl)cc2c1N	-0.7	-1.2	10.1	-2.4	1.1	2.1
OC1CC(c2ccco2)NC2(CCCCC2)C1 (configuration not stated)	/	0.0	/	-6.1	8.4	-1.4
COc1ccc(S(=O)(=O)N2CCCCC2)cc1C(C)C	-0.1	33.9*	13.3	4.9	9.7	0.3
C=CCS/C(=N\n1cnc2ccccc2c1=O)N1CCCCC1	-0.8	0.3	1.7	1.7	1.1	99.0*
O=C(CCS(=O)(=O)c1ccccc1)Nc1nc2c(s1)COc1ccccc1-2	-0.5	0.5	8.5	-8.0	16.5	1.1
CCOC(=O)C1CCCN(C(=O)CNC(=O)Cn2ccc3ccccc3c2=O)C1 (configuration not stated)	/	-0.1	/	5.5	-5.4	-2.3
O=S(=O)(Nc1cccc2ncccc12)c1cccs1	1.1	0.7	27.5	78.7*	84.0*	-7.1
CCN(CC)CCOC(=O)c1cccc(Cl)c1	-1.6	2.0	-4.7	6.3	16.7	-4.1
O=C(CC1Oc2ccccc2NC1=O)NCc1ccccc1 (configuration not stated)	-0.9	0.3	-0.5	1.9	-6.4	-1.5
CCn1cc(C(=O)NCC(=O)OC)c2cc(OC)c(OC)cc2c1=O	/	-0.3	/	4.4	2.3	0.5
COc1cc(CNc2ccc(N3CCOCC3)c(C(=O)O)c2)ccc1OCC(N)=O	-0.2	34.3*	-6.5	-0.7	-1.3	-2.2
C=C(C)n1c(=O)[nH]c2ccccc21	-1.9	0.0	-21.1	0.8	-11.9	-5.9
CCOC(=O)c1[nH]c2ccc(OC)cc2c1NC(=O)OC	0.2	0.2	-6.4	-9.1	4.7	-3.1
SMILES	S1P3 agonist	5HT1E ag	S1P1 ag-PAM	5HT1E antag	5HT1a antag	HTR1A agonist
COC(=O)c1[nH]c2cc(OC)ccc2c1NC(=O)c1ccc2c(c1)OCO2	/	0.8	/	-10.0	-4.2	114.8*
Cn1c(=O)c2c(nc(SC3C(=O)CC(C)(C)CC3=O)n2C)n(C)c1=O	0.1	-0.5	-8.4	1.1	-6.7	-2.7
CCCCc1ccc(Nc2nc(CCC)cc(=O)[nH]2)cc1	-1.7	-0.3	6.9	5.6	44.8*	-2.0
O=C(CN1CCN(c2nc(-c3ccccc3)cs2)CC1)Nc1ccc2c(c1)OCO2	0.7	-0.1	28.7	2.3	2.1	0.6
COC(=O)c1ccc(NC(=O)CCn2cccc2)cc1	-0.7	9.6*	-7.1	-5.5	3.9	-2.5
CCN(CC(=O)Nc1ccc(OC)c(OC)c1)S(=O)(=O)c1ccc(C)cc1	0.6	-0.3	/	-7.4	-18.0	22.1*
O=C(NCN1CCN(c2ccccc2F)CC1)c1ccccc1	-0.5	10.3*	-0.7	-2.0	14.6	-2.0
O=C(CCN1CCN(c2ccc(F)cc2)CC1)Nc1ccc(F)cc1	-1.2	-0.8	-22.3	4.3	35.8	0.3
Cc1cc(C(=O)CSc2nnc(-c3cccs3)o2)c(C)n1-c1ccccc1	-0.7	0.0	100.9*	0.9	12.4	-1.1
Fc1ccccc1/C=N/n1cnnc1	-1.6	-0.1	2.0	-8.4	/	2.1
COC(=O)C1=CN(C)C=C(C(=O)OC)C1c1ccccc1Cl	3.5	6.5	/	1.2	-27.5	19.3*
CSc1ccc(Cl)c(C(=O)NCc2ccco2)c1	-0.3	-1.1	-7.0	31.9*	6.3	-4.0
O=c1[nH]c2ccccc2n1CCCSc1cnc2ccccc2n1	-0.4	2.0	44.8	9.9	18.0	1.1
CC1CCN(CCCNC(=O)CN2CCN(Cc3ccc(Cl)cc3)C2=O)CC1	-0.9	1.2	4.0	31.1*	-2.3	-1.7
CC(C)(C)OC(=O)N[C@@H](Cc1ccccc1)c1nnc(S(=O)(=O)Cc2ccccc2)o1	-0.4	1.0	85.9*	55.3*	78.2*	-3.4
Cc1c(C(=O)N2CCOCC2)[nH]c2c1C(=O)CC(c1ccccc1Cl)C2 (configuration not stated)	-1.7	40.0*	-17.9	9.9	19.7	-0.6
O=C(c1ccc(Cl)cc1)c1ccc(OCC(O)CN2CCOCC2)cc1 (configuration not stated)	-0.8	9.1*	-10.5	6.3	1.2	-0.2
COc1ccccc1-c1nnc2sc(-c3ccc(N(C)C)cc3)nn12	-1.8	0.8	-66.7	86.1*	67.7*	-4.4
Cn1cccc1C(=O)Nc1nc(-c2ccccn2)cs1	1.1	0.1	5.8	2.0	15.4	-1.1
